This note sets out measurements from ChEMBL document CHEMBL1148687, “Identification of a novel 4-aminomethylpiperidine class of M3 muscarinic receptor antagonists and structural insight into their M3 selectivity” (J Med Chem, 2006).

As usually defined, the inhibition is the change of the read-out against control, counted positive when it falls. One may read the Ki as the equilibrium dissociation constant of an inhibitor or competing ligand from its target.

Assay type in all cases: cell-based
Test [1] concerns the target T1, Muscarinic acetylcholine receptor M3 (Homo sapiens, UniProt P20309). Description: Inhibition of [3H]NMS binding to human cloned M3 receptor expressed in CHO cells at 1 uM.
Target sequence in this assay (P20309 whole entry, looked up): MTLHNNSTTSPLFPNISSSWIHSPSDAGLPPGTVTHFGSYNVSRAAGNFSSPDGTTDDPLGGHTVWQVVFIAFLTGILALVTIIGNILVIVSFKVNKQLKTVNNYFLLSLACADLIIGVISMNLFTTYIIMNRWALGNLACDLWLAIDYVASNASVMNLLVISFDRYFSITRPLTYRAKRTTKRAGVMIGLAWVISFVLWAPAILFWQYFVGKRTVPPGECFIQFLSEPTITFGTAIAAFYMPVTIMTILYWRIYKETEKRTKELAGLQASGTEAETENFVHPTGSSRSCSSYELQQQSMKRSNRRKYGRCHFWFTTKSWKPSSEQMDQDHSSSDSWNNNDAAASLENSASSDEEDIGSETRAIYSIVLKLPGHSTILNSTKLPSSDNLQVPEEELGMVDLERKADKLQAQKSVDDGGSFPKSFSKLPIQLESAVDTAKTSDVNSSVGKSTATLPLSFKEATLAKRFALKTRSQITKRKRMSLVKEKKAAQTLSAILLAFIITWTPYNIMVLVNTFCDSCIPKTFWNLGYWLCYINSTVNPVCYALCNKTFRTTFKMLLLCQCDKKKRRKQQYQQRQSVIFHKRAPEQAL
Test [2] concerns the target T1, Muscarinic acetylcholine receptor M3. Description: Inhibition of [3H]NMS binding to human cloned M3 receptor expressed in CHO cells. In outline: (§1)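 Competition against specific [3H]-NMS binding on membranes of CHO cells expressing cloned human receptor subtypes. Assay buffer 50 mM Tris-HCl, 10 mM MgCl2, 1 mM EDTA, pH 7.4, highest final concentration 10 µM.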
Target sequence in this assay (P20309 whole entry): as the sequence (P20309 whole entry, looked up) above
Test [3] deals with T2, Muscarinic acetylcholine receptor M4 (Homo sapiens, UniProt P08173).
T2 sequence (P08173 whole entry): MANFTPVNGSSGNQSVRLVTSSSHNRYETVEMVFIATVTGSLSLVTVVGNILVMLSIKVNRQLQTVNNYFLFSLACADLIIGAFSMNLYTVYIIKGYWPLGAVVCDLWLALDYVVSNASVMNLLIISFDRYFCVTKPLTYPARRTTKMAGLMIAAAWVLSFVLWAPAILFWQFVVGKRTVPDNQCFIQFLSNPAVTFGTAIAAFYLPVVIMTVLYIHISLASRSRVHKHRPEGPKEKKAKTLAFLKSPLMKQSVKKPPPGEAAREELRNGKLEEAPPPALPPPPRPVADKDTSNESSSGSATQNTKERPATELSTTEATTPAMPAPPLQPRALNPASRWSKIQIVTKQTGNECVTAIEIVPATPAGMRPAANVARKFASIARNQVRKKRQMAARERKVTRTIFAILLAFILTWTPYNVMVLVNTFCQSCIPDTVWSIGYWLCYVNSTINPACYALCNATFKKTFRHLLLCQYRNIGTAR
Description: Inhibition of [3H]NMS binding to human cloned M4 receptor expressed in CHO cells. In outline: as §1

Test [4] has as its target T3, Muscarinic acetylcholine receptor M1 (Homo sapiens, UniProt P11229).
T3 sequence (P11229 whole entry): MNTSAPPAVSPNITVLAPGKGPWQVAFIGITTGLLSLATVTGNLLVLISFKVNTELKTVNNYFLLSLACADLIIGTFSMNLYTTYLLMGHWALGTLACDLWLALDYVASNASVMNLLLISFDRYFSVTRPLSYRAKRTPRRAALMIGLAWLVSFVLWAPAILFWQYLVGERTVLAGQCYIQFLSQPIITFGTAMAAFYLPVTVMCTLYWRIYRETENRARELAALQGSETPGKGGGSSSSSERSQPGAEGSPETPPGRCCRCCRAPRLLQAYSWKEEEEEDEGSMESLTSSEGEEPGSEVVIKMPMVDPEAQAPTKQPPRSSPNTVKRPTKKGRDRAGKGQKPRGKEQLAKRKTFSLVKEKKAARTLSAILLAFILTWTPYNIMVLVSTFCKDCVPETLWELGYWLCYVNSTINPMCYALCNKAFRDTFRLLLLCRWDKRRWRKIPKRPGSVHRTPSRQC
The experiment in a line: Inhibition of [3H]NMS binding to human cloned M1 receptor expressed in CHO cells. In outline:
as §1

Test [5] addresses T4, Muscarinic acetylcholine receptor M5 (Homo sapiens, UniProt P08912).
T4 sequence (P08912 whole entry): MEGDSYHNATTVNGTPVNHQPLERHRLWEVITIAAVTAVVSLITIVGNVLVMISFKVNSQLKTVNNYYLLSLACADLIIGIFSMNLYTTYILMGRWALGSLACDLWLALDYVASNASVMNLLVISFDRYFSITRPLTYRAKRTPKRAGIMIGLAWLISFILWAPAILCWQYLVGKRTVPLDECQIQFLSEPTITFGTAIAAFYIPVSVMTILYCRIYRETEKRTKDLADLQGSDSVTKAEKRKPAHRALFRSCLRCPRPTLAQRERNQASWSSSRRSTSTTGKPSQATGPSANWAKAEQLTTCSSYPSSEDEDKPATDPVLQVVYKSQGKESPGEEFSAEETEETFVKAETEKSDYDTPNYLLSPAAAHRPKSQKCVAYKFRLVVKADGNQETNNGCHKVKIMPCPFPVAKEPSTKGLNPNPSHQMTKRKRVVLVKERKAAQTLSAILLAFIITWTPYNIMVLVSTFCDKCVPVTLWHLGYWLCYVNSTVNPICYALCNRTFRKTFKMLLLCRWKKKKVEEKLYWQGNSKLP
Description: Inhibition of [3H]NMS binding to human cloned M5 receptor expressed in CHO cells. In outline: as §1

On to `O=C(NCC1CCNCC1)[C@H]1CCCN1C(=O)[C@@H]1CCCN1C(=O)CC(c1ccccc1)(c1ccccc1)c1ccccc1`, for which the inhibition in test [1] worked out at 82%. Moreover, in test [2], affinity was put at a Ki of 49 nM. In the same order, the values of `NC1CCCC(NC(=O)[C@H]2CCCN2C(=O)[C@@H]2CCCN2C(=O)CC(c2ccccc2)(c2ccccc2)c2ccccc2)C1` (stereo partly drawn) are 59% and 170 nM. As for `O=C([C@H]1CCCN1C(=O)[C@@H]1CCCN1C(=O)CC(c1ccccc1)(c1ccccc1)c1ccccc1)N1CCNCC1`, the inhibition in test [1] was 12%. Take `Nc1ccccc1CNC(=O)[C@H]1CCCN1C(=O)[C@@H]1CCCN1C(=O)CC(c1ccccc1)(c1ccccc1)c1ccccc1` (stereo in doubt; 46): the inhibition in test [1] was 10%. Same read-out and setting: the same measure for `Nc1ccc(CNC(=O)[C@H]2CCCN2C(=O)[C@@H]2CCCN2C(=O)CC(c2ccccc2)(c2ccccc2)c2ccccc2)cc1`: 6%.

Consider `O=C(NC1CCNCC1)[C@H]1CCCN1C(=O)[C@@H]1CCCN1C(=O)CC(c1ccccc1)(c1ccccc1)c1ccccc1`, for which the inhibition in test [1] is 4%. On the same count and under the same terms, the same measure for `NCCCNC(=O)[C@H]1CCCN1C(=O)[C@@H]1CCCN1C(=O)CC(c1ccccc1)(c1ccccc1)c1ccccc1`: 2%.

Take `O=C(NCCC1CCNCC1)[C@H]1CCCN1C(=O)[C@@H]1C[C@@H](O)CN1C(=O)CC(c1ccc(Cl)cc1)(c1ccc(Cl)cc1)c1ccc(Cl)cc1`: the Ki in test [3] came out at 24 nM; in test [4], 260 nM; in test [2], 1.2 nM; in test [5], 950 nM. With `O=C(NCC1CCCCN1)[C@H]1CCCN1C(=O)[C@@H]1CCCN1C(=O)CC(c1ccccc1)(c1ccccc1)c1ccccc1` (stereo partly drawn), the inhibition in test [1] worked out at 28%. As to `NCC1CCCN(C(=O)[C@H]2CCCN2C(=O)[C@@H]2CCCN2C(=O)CC(c2ccccc2)(c2ccccc2)c2ccccc2)C1` (stereo partly drawn), the inhibition in test [1] was 32%. Turning to `O=C(NCC1CCNC1)[C@H]1CCCN1C(=O)[C@@H]1CCCN1C(=O)CC(c1ccccc1)(c1ccccc1)c1ccccc1` (stereo partly drawn), in test [1], the inhibition worked out at 33%. The same measure, in the same setting: next, `O=C([C@H]1CCCN1C(=O)[C@@H]1CCCN1C(=O)CC(c1ccccc1)(c1ccccc1)c1ccccc1)N1CCCNCC1`: -2%. On the same count and under the same terms, next, `O=C(NC1CCNC1)[C@H]1CCCN1C(=O)[C@@H]1CCCN1C(=O)CC(c1ccccc1)(c1ccccc1)c1ccccc1` (stereo partly drawn): -4%. Turning to `NC1CCCN(C(=O)[C@H]2CCCN2C(=O)[C@@H]2CCCN2C(=O)CC(c2ccccc2)(c2ccccc2)c2ccccc2)C1` (stereo partly drawn), in test [1], the inhibition came to 22%. On to `O=C(NCC1CCN(CC2CCCC2)CC1)[C@H]1CCCN1C(=O)[C@@H]1C[C@@H](O)CN1C(=O)CC(c1ccc(F)cc1)(c1ccc(F)cc1)c1ccc(F)cc1`, for which the Ki in test [3] was found to be 11 nM; in test [4] it was 71 nM; in test [2], 0.19 nM; in test [5], 940 nM. As to `O=C([C@H]1CCCN1C(=O)[C@@H]1CCCN1C(=O)CC(c1ccccc1)(c1ccccc1)c1ccccc1)N1CCCNC1`, in test [1], the inhibition came out at 12%. Regarding `O=C(NCC1CCN(CC2CC2)CC1)[C@H]1CCCN1C(=O)[C@@H]1C[C@@H](O)CN1C(=O)CC(c1ccc(F)cc1)(c1ccc(F)cc1)c1ccc(F)cc1`, the Ki amounted to 20 nM in test [3], 65 nM in test [4], 0.17 nM in test [2] and 1600 nM in test [5]. `NC1CCC(NC(=O)[C@H]2CCCN2C(=O)[C@@H]2CCCN2C(=O)CC(c2ccccc2)(c2ccccc2)c2ccccc2)CC1` (stereo partly drawn): in test [1], the inhibition was -7%. As to `O=C(NCCC1CCNCC1)[C@H]1CCCN1C(=O)[C@@H]1C[C@@H](O)CN1C(=O)CC(c1ccc(F)cc1)(c1ccc(F)cc1)c1ccc(F)cc1`, the Ki in test [3] is 29 nM; in test [4], 300 nM; in test [2], 0.48 nM; in test [5], 1700 nM.

In the case of `N[C@H]1CCCC[C@@H]1NC(=O)[C@H]1CCCN1C(=O)[C@@H]1CCCN1C(=O)CC(c1ccccc1)(c1ccccc1)c1ccccc1`, in test [1], the inhibition was 80%. The affinity in test [2] corresponds to a Ki of 48 nM. Take `O=C(NCCC1CCNCC1)[C@H]1CCCN1C(=O)[C@@H]1C[C@@H](O)CN1C(=O)CC(c1ccccc1)(c1ccccc1)c1ccccc1`: the Ki in test [3] was 150 nM; in test [4], 2000 nM; in test [2] it was 2.8 nM; in test [5], more than 5100 nM.

In the case of `CC(C)NC(=O)[C@H]1CCCN1C(=O)[C@@H]1C[C@@H](O)CN1C(=O)CC(c1ccc(F)cc1)(c1ccc(F)cc1)c1ccc(F)cc1`, the Ki was 180 nM in test [3], 800 nM in test [4], 2.4 nM in test [2] and more than 5400 nM in test [5].

Regarding `Nc1cccc(CNC(=O)[C@H]2CCCN2C(=O)[C@@H]2CCCN2C(=O)CC(c2ccccc2)(c2ccccc2)c2ccccc2)c1`, the inhibition in test [1] worked out at 6%. On to `NCc1ccc(NC(=O)[C@H]2CCCN2C(=O)[C@@H]2CCCN2C(=O)CC(c2ccccc2)(c2ccccc2)c2ccccc2)cc1`, for which the inhibition in test [1] was 9%.

As to `O=C([C@H]1CCCN1C(=O)[C@@H]1CCCN1C(=O)CC(c1ccccc1)(c1ccccc1)c1ccccc1)N1CCC2NCCC21` (stereo partly drawn), the inhibition in test [1] came to 7%. Still for that read-out and setting: next, `NCCNC(=O)[C@H]1CCCN1C(=O)[C@@H]1CCCN1C(=O)CC(c1ccccc1)(c1ccccc1)c1ccccc1`: -4%; `Nc1cccc(NC(=O)[C@H]2CCCN2C(=O)[C@@H]2CCCN2C(=O)CC(c2ccccc2)(c2ccccc2)c2ccccc2)c1`: 0%; `NCC1CCN(C(=O)[C@H]2CCCN2C(=O)[C@@H]2CCCN2C(=O)CC(c2ccccc2)(c2ccccc2)c2ccccc2)C1` (stereo partly drawn): 7%. Take `N[C@@H]1CCCC[C@@H]1NC(=O)[C@H]1CCCN1C(=O)[C@@H]1CCCN1C(=O)CC(c1ccccc1)(c1ccccc1)c1ccccc1`: the inhibition in test [1] is 40%. Turning to `Nc1ccccc1CNC(=O)[C@H]1CCCN1C(=O)[C@@H]1CCCN1C(=O)CC(c1ccccc1)(c1ccccc1)c1ccccc1` (stereo in doubt; 45), the inhibition in test [1] is 5%.

`NCC1CCCCN1C(=O)[C@H]1CCCN1C(=O)[C@@H]1CCCN1C(=O)CC(c1ccccc1)(c1ccccc1)c1ccccc1` (stereo partly drawn): the inhibition in test [1] is 5%. For the compound `O=C(NC[C@@H]1CCCNC1)[C@H]1CCCN1C(=O)[C@@H]1CCCN1C(=O)CC(c1ccccc1)(c1ccccc1)c1ccccc1`, the inhibition in test [1] came out at 91%. In test [2], this compound registered a Ki of 23 nM. For `NC1CCN(C(=O)[C@H]2CCCN2C(=O)[C@@H]2CCCN2C(=O)CC(c2ccccc2)(c2ccccc2)c2ccccc2)C1` (stereo partly drawn), the inhibition in test [1] is 0%.

`Nc1ccc(NC(=O)[C@H]2CCCN2C(=O)[C@@H]2CCCN2C(=O)CC(c2ccccc2)(c2ccccc2)c2ccccc2)cc1`: the inhibition in test [1] amounted to 8%. Consider `NCc1cccc(NC(=O)[C@H]2CCCN2C(=O)[C@@H]2CCCN2C(=O)CC(c2ccccc2)(c2ccccc2)c2ccccc2)c1`, for which, in test [1], the inhibition is 12%. With `O=C(NCCC1CCNCC1)[C@H]1CCCN1C(=O)[C@@H]1CCCN1C(=O)CC(c1ccccc1)(c1ccccc1)c1ccccc1`, in test [1], the inhibition was 88%. In addition, the inhibition constant (Ki) in test [2] is 29 nM. `NCC1CCN(C(=O)[C@H]2CCCN2C(=O)[C@@H]2CCCN2C(=O)CC(c2ccccc2)(c2ccccc2)c2ccccc2)CC1`: the inhibition in test [1] stood at 59%. The Ki in test [2] came to 150 nM. Turning to `Nc1ccccc1NC(=O)[C@H]1CCCN1C(=O)[C@@H]1CCCN1C(=O)CC(c1ccccc1)(c1ccccc1)c1ccccc1`, the inhibition in test [1] was 11%. For `O=C([C@H]1CCCN1C(=O)[C@@H]1CCCN1C(=O)CC(c1ccccc1)(c1ccccc1)c1ccccc1)N1CC2CNCC2C1` (stereo partly drawn), in test [1], the inhibition stood at 7%.
